Test results: ChEMBL document CHEMBL5385938 (J Med Chem, 2024)
Active and inactive are the calls of the source. No cut-off for these calls is given here.

What was measured:
T47D = assay: Cytotoxicity against human T47D cells harboring PI3Kalpha H1047R mutant assessed as reduction in cell viability incubated for 72 hrs by CellTiter-Glo 2.0 luminescent cell viability assay; format: functional, cell-based
SK-BR-3 = assay: Cytotoxicity against human SK-BR-3 cells harboring wildtype PI3Kalpha assessed as reduction in cell viability incubated for 72 hrs by CellTiter-Glo 2.0 luminescent cell viability assay; format: functional, cell-based; details: SK-BR-3, 72 h
[1] = Metabolic stability in pooled human hepatocytes assessed as intrinsic clearance; format: ADME, Liver, Hepatocyte; details: read-out: CLH
[2] = Selectivity ratio of IC50 for cytotoxicity against human SK-BR-3 cells harboring wild type PI3Kalpha to IC50 for cytotoxicity against human T47D cells harboring PI3Kalpha H1047R mutant; format: functional
[3] = target: T1, Phosphatidylinositol 4,5-bisphosphate 3-kinase catalytic subunit alpha isoform (Homo sapiens, UniProt P42336, H1047R); assay: Inhibition of PI3Kalpha H1047R mutant (unknown origin) using PI(4,5)P2:PS as substrate incubated in presence of ATP by ADP-Glo assay
[4] = target: T1, Phosphatidylinositol 4,5-bisphosphate 3-kinase catalytic subunit alpha isoform
Homo sapiens = species on record: Homo sapiens; assay: Selectivity ratio of IC50 for inhibition of recombinant N-terminal 6-His tagged full length human wildtype PI3Kalpha to IC50 for inhibition of recombinant N-terminal 6-His tagged full length human PI3Kalpha H1047R mutant
[5] = target: T1, Phosphatidylinositol 4,5-bisphosphate 3-kinase catalytic subunit alpha isoform; assay: Inhibition of recombinant N-terminal 6-His tagged full length human PI3Kalpha H1047R mutant using PIP2diC8 and PIP2:PS as substrate incubated for 1 hrs in presence of ATP by fluorescence based plate reader analysis
HCC1954 [6] = assay: Antitumor activity against ER-/HER2+ human HCC1954 cells harboring endogenous PI3Kalpha H1047R mutant xenografted in NOD.CB17-Prkdcscid/NCrCr mouse assessed as tumor growth inhibition at 100 mg/kg, ip administered once a day for 14 days relative to control; format: functional; details: HCC1954, 336 h, time 14 day, read-out: TGI
Method in brief: (§1)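 HCC1954 xenograft mice (ER-/HER2+ breast line, endogenous PI3Kα H1047R) were dosed IP for 14 days, at 100 mg/kg qd or 80 mg/kg b.i.d. Read-out was tumor growth inhibition or regression (%).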

[7] = Half-life in Sprague-Dawley rat at 3 mg/kg, iv measured upto 24 hrs; format: ADME, organism-based; details: in vivo
[8] = In vivo inhibition of AKT phosphorylation in NOD.CB17-Prkdcscid/NCrCr mouse xenografted with ER-/HER+ human HCC1954 cells harboring PI3Kalpha H1047R mutant at 60 mg/kg, ip administered as single dose and measured after 8 hrs by immunoblotting analysis relative to control; format: functional
Method in brief: (§2)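 HCC1954 tumor-bearing mice received a single IP dose of 60 or 120 mg/kg. Tumor pAKT modulation was measured at 1 h and 8 h post dose, relative to control.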

[9] = Half-life in Beagle dog at 2 mg/kg, iv measured upto 24 hrs; format: ADME, organism-based, Canis lupus familiaris; details: in vivo
[10] = Oral bioavailability in Sprague-Dawley rat at 100 mg/kg measured upto 24 hrs; format: ADME, organism-based; details: in vivo
[11] = Volume of distribution at steady state in Beagle dog at 10 mg/kg, po or 2 mg/kg, iv measured upto 24 hrs; format: ADME, organism-based, Canis lupus familiaris; details: in vivo
[12] = Volume of distribution at steady state in CD-1 mouse at 100 mg/kg, po or 3 mg/kg, iv measured upto 24 hrs; format: ADME, organism-based; details: in vivo
[13] = Oral bioavailability in Beagle dog at 10 mg/kg measured upto 24 hrs; format: ADME, organism-based, Canis lupus familiaris; details: in vivo
[14] = Oral bioavailability in CD-1 mouse at 100 mg/kg measured upto 24 hrs; format: ADME, organism-based; details: in vivo
[15] = Half-life in CD-1 mouse at 3 mg/kg, iv measured upto 24 hrs; format: ADME, organism-based; details: in vivo
[16] = Volume of distribution at steady state in Sprague-Dawley rat at 100 mg/kg, po or 3 mg/kg, iv measured upto 24 hrs; format: ADME, organism-based; details: in vivo
[17] = In vivo inhibition of AKT phosphorylation in NOD.CB17-Prkdcscid/NCrCr mouse xenografted with ER-/HER+ human HCC1954 cells harboring PI3Kalpha H1047R mutant at 120 mg/kg, ip administered as single dose and measured after 8 hrs by immunoblotting analysis relative to control; format: functional; method in brief: as §2
Mus musculus = assay: In vivo inhibition of AKT phosphorylation in NOD.CB17-Prkdcscid/NCrCr mouse xenografted with ER-/HER+ human HCC1954 cells harboring PI3Kalpha H1047R mutant at 100 to 300 mg/kg, po measured upto 8 hrs by immunoblotting analysis; format: functional, organism-based; details: dose 100-300 mg/kg
HCC1954 [18] = assay: Antitumor activity against ER-/HER2+ human HCC1954 cells harboring endogenous PI3Kalpha H1047R mutant xenografted in NOD.CB17-Prkdcscid/NCrCr mouse assessed as tumor regression at 80 mg/kg, ip administered twice daily for 14 days relative to control; format: functional; details: time 14 day; method in brief: as §1
[19] = Drug uptake in NOD.CB17-Prkdcscid/NCrCr mouse xenografted with ER-/HER+ human HCC1954 cells harboring PI3Kalpha H1047R mutant at 60 to 120 mg/kg, ip administered as single dose and measured upto 8 hrs; format: ADME, organism-based; details: in vivo, dose 60-120 mg/kg

T1 sequence (P42336 whole entry H1047R, canonical isoform): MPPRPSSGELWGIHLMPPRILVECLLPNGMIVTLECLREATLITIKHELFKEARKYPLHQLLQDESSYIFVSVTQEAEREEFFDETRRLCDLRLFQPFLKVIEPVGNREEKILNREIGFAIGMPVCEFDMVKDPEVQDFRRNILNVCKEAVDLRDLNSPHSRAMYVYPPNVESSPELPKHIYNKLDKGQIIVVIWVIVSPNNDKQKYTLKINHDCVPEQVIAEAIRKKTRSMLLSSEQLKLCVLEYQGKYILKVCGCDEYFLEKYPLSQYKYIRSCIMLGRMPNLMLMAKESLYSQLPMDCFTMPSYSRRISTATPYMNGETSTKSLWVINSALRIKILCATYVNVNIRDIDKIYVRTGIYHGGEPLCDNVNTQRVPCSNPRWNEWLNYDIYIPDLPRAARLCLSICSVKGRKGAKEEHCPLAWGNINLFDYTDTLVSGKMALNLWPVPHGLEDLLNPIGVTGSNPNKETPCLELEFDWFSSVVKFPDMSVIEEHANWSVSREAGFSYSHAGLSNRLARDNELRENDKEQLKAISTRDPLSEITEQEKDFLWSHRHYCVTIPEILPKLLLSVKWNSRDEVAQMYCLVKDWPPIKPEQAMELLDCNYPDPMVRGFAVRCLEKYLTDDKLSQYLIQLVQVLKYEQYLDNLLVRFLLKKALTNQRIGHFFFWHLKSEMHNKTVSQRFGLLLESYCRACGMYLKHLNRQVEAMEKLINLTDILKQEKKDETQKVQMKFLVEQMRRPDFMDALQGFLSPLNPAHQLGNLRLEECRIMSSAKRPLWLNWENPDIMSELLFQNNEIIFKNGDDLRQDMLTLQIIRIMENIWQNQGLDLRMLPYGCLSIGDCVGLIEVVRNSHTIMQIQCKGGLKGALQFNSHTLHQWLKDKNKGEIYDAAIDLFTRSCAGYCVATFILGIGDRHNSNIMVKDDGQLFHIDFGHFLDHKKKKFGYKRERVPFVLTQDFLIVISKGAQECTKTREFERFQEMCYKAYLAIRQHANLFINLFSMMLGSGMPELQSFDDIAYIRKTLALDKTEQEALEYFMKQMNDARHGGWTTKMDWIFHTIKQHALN

Compound	CLint scaled [1]	IC50 (T47D)	IC50 (SK-BR-3)	also measured
Cc1cc([C@@H](C)Nc2nccnc2C(=O)O)c2nc(N3CCC(F)(F)CC3)c(C#N)c(=O)n2c1		3720 nM		
Cc1cc(C(C)Nc2ccccc2C(=O)O)c2nc(N3CCCCC3)ncc2c1 (centres undefined)		> 10000 nM	> 10000 nM	
Cc1cc([C@@H](C)Nc2ccccc2C(=O)O)c2nc(N3CC4(C3)CC(F)(F)C4)c(C#N)c(=O)n2c1	118 mL/min/kg	> 10000 nM	> 10000 nM	
Cc1cc([C@@H](C)Nc2cscc2C(=O)O)c2nc(N3CCC(F)(F)CC3)c(C#N)c(=O)n2c1		183 nM		
Cc1cc([C@@H](C)Nc2ccccc2C(=O)O)c2nc(N3CC4CC(C3)C4(F)F)c(C#N)c(=O)n2c1	39 mL/min/kg	71 nM	> 10000 nM	
Cc1ccccc1C1NC(=O)c2cc(NC3COC3)cc(NC(=O)c3csc4ccccc34)c21 (centres undefined)				IC50 [4]: ≤ 100 nM
Cc1cc([C@@H](C)Nc2ccccc2C(=O)O)c2oc(N3CCCCC3)cc(=O)c2c1				Ratio IC50 (Homo sapiens): 13.5; IC50 [5]: < 500 nM
Cc1cc([C@@H](C)Nc2ccc(Cl)nc2C(=O)O)c2nc(N3CCC(F)(F)CC3)c(C#N)c(=O)n2c1		304 nM		
Cc1cc([C@@H](C)Nc2cccc(F)c2C(=O)O)c2nc(N3CCC(F)(F)CC3)c(C#N)c(=O)n2c1		566 nM		
Cc1cc([C@@H](C)Nc2ccccc2C(=O)O)c2oc(N3CCC(C)(C)CC3)c(C)c(=O)c2c1		160 nM	9080 nM	Ratio IC50 [2]: 57
Cc1cc([C@@H](C)Nc2ccccc2C(=O)O)c2nc(N3CC(F)(F)C3)c(C#N)c(=O)n2c1	24 mL/min/kg	56 nM	> 10000 nM	
Cc1cc([C@@H](C)Nc2ccc(Cl)cc2C(=O)O)c2nc(N3CCC(F)(F)CC3)c(C#N)c(=O)n2c1		627 nM		
Cc1cc(C(C)Nc2ccccc2C(=O)O)c2nc(N3CCC(C)(C)CC3)n(C)c(=O)c2c1 (centres undefined)		6240 nM	> 10000 nM	Ratio IC50 [2]: 2

Second part, led by results:

CLint scaled [1]	Compound	IC50 (T47D)	IC50 (SK-BR-3)	also measured
79 mL/min/kg	Cc1cc([C@@H](C)Nc2ccccc2C(=O)O)c2nc(N3CCCCC3)c(C#N)c(=O)n2c1	86 nM	9940 nM	
78 mL/min/kg	Cc1cc([C@@H](C)Nc2ccccc2C(=O)O)c2nc(N3CCCC3)c(C#N)c(=O)n2c1	135 nM	> 10000 nM	
12 mL/min/kg	Cc1cc([C@@H](C)Nc2ccccc2C(=O)O)c2nc(C3CCC(F)(F)CC3)c(C#N)c(=O)n2c1	246 nM	> 10000 nM	
340 mL/min/kg	Cc1cc([C@@H](C)Nc2ccccc2C(=O)O)c2nc(N3CCCCC3)c(C)c(=O)n2c1	120 nM	> 10000 nM	Ratio IC50 [2]: 83
862 mL/min/kg	Cc1cc([C@@H](C)Nc2ccccc2C(=O)O)c2nc(N3CCCCC3)c(F)c(=O)n2c1			
181 mL/min/kg	Cc1cc([C@@H](C)Nc2ccccc2C(=O)O)c2nc(N3CCCCC3)cc(=O)n2c1	1110 nM	> 10000 nM	IC50 [3]: 411 nM; Ratio IC50 [2]: 9
5 mL/min/kg	Cc1cc([C@@H](C)Nc2ccccc2C(=O)O)c2nc(N3CCS(=O)(=O)CC3)c(C#N)c(=O)n2c1	> 10000 nM	> 10000 nM	
29 mL/min/kg	Cc1cc([C@@H](C)Nc2ccccc2C(=O)O)c2nc(N3CCC(F)(F)CC3)c(C#N)c(=O)n2c1	48 nM	8970 nM	inhibition in vivo at 100 mg/kg (HCC1954 [6]): 88%; t1/2 [7]: 3.5 h; inhibition in vivo at 60 mg/kg [8]: 42%; t1/2 [9]: 0.7 h; IC50 [3]: 73 nM; F [10]: 57%; Vdss [11]: 1.5 L/kg; Vdss [12]: 13.6 L/kg; F [13]: 7%; F [14]: 48%; t1/2 [15]: 2 h; Vdss [16]: 4.8 L/kg; inhibition in vivo at 120 mg/kg [17]: 81%; inhibition (Mus musculus): inactive; Activity (HCC1954 [18]): -34%; Drug uptake [19]: Active
76 mL/min/kg	Cc1cc([C@@H](C)Nc2ccccc2C(=O)O)c2nc(N3CCC(C)(C)CC3)c(C#N)c(=O)n2c1	151 nM	> 10000 nM	
